Reference: ChEMBL document CHEMBL1255409, “In vitro activity of ceftaroline against 623 diverse strains of anaerobic bacteria” (2010)
≈ marks a conversion by molar mass, not a printed value.

Key:
Assay type in all cases: functional
[1] = tested on: Prevotella melaninogenica; assay: Antimicrobial activity against Prevotella melaninogenica under anaerobic conditions after 44 hrs by CLSI-M11-47 protocol based agar dilution method
How it was run: (§1)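 Clinical isolates were stored at −70°C in 20% skim milk and identified phenotypically or by partial 16S rRNA sequencing. Each strain was subcultured twice from frozen stock. Cell paste from 48-h cultures was suspended in brucella broth to a 0.5 McFarland standard. About 10^5 CFU per spot were applied by Steers replicator to agar dilution plates prepared on the day of testing. Plates were incubated 44 h at 37°C in an anaerobic chamber. MIC was taken as the lowest concentration giving complete inhibition or marked reduction of growth versus the drug-free control.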

Clostridium perfringens = assay: Antimicrobial activity against Clostridium perfringens under anaerobic conditions after 44 hrs by CLSI-M11-47 protocol based agar dilution method
Eubacterium cylindroides = assay: Antimicrobial activity against Eubacterium cylindroides under anaerobic conditions after 44 hrs by CLSI-M11-47 protocol based agar dilution method; settings: Faecalitalea cylindroides
How it was run: (§2)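 Reference agar dilution per CLSI M11-A7 with plates made on test day. Clinical isolates were stored at −70°C in 20% skim milk, subcultured twice, and 48-h cell paste was suspended in brucella broth to 0.5 McFarland. About 10^5 CFU/spot was applied with a Steers replicator. Plates were incubated 44 h at 37°C anaerobically. MIC was the lowest concentration giving complete inhibition or marked growth reduction versus the drug-free control.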

Parabacteroides merdae = assay: Antimicrobial activity against Bacteroides merdae under anaerobic conditions after 44 hrs by CLSI-M11-47 protocol based agar dilution method; how it was run: as §2
Phocaeicola vulgatus = assay: Antimicrobial activity against Bacteroides vulgatus under anaerobic conditions after 44 hrs by CLSI-M11-47 protocol based agar dilution method; how it was run: as §2
Thomasclavelia ramosa = assay: Antimicrobial activity against Clostridium ramosum under anaerobic conditions after 44 hrs by CLSI-M11-47 protocol based agar dilution method; how it was run: as §2
Bacteroides fragilis [2] = assay: Antimicrobial activity against Bacteroides fragilis under anaerobic conditions after 44 hrs by CLSI-M11-47 protocol based agar dilution method; how it was run: as §2
Eubacterium limosum = assay: Antimicrobial activity against Eubacterium limosum under anaerobic conditions after 44 hrs by CLSI-M11-47 protocol based agar dilution method; how it was run: as §2
[3] = tested on: Peptostreptococcus anaerobius; assay: Antimicrobial activity against Peptostreptococcus anaerobius under anaerobic conditions after 44 hrs by CLSI-M11-47 protocol based agar dilution method; how it was run: as §1
Prevotella disiens = assay: Antimicrobial activity against Prevotella disiens under anaerobic conditions after 44 hrs by CLSI-M11-47 protocol based agar dilution method; how it was run: as §1
Clostridium symbiosum = assay: Antimicrobial activity against Clostridium symbiosum under anaerobic conditions after 44 hrs by CLSI-M11-47 protocol based agar dilution method; how it was run: as §2
Anaerococcus tetradius = assay: Antimicrobial activity against Anaerococcus tetradius under anaerobic conditions after 44 hrs by CLSI-M11-47 protocol based agar dilution method; how it was run: as §2
Bacteroides uniformis = assay: Antimicrobial activity against Bacteroides uniformis under anaerobic conditions after 44 hrs by CLSI-M11-47 protocol based agar dilution method; how it was run: as §2
Clostridioides difficile = assay: Antimicrobial activity against Clostridium difficile under anaerobic conditions after 44 hrs by CLSI-M11-47 protocol based agar dilution method; how it was run: as §2
Actinomyces israelii = assay: Antimicrobial activity against Actinomyces israelii under anaerobic conditions after 44 hrs by CLSI-M11-47 protocol based agar dilution method; how it was run: as §2
Prevotella bergensis = assay: Antimicrobial activity against Prevotella bergensis under anaerobic conditions after 44 hrs by CLSI-M11-47 protocol based agar dilution method; settings: Hallella bergensis; how it was run: as §1
Solobacterium moorei = assay: Antimicrobial activity against Solobacterium moorei under anaerobic conditions after 44 hrs by CLSI-M11-47 protocol based agar dilution method; how it was run: as §1
Fusobacterium mortiferum = assay: Antimicrobial activity against Fusobacterium mortiferum under anaerobic conditions after 44 hrs by CLSI-M11-47 protocol based agar dilution method; how it was run: as §2
Lacticaseibacillus casei = assay: Antimicrobial activity against Lactobacillus casei under anaerobic conditions after 44 hrs by CLSI-M11-47 protocol based agar dilution method; how it was run: as §1
[4] = tested on: Fusobacterium necrophorum; assay: Antimicrobial activity against Fusobacterium necrophorum under anaerobic conditions after 44 hrs by CLSI-M11-47 protocol based agar dilution method; how it was run: as §2
Bacteroides fragilis [5] = assay: Antimicrobial activity against Bacteroides fragilis spp. under anaerobic conditions after 44 hrs by CLSI-M11-47 protocol based agar dilution method; how it was run: as §2

SMILES: Cc1ncc([N+](=O)[O-])n1CCO [METRONIDAZOLE]
- MIC50 [1]: 0.5 µg/mL (≈ 2.92 µM)
- MIC90 [1]: 1 µg/mL (≈ 5.84 µM)
- MIC50 (Clostridium perfringens): 2 µg/mL (≈ 11.7 µM)
- MIC90 (Clostridium perfringens): 4 µg/mL (≈ 23.4 µM)
- MIC50 (Eubacterium cylindroides): 0.5 µg/mL (≈ 2.92 µM)
- MIC90 (Eubacterium cylindroides): 1 µg/mL (≈ 5.84 µM)
- MIC50 (Parabacteroides merdae): 1 µg/mL (≈ 5.84 µM)
- MIC90 (Parabacteroides merdae): 2 µg/mL (≈ 11.7 µM)
- MIC50 (Phocaeicola vulgatus): 1 µg/mL (≈ 5.84 µM)
- MIC90 (Phocaeicola vulgatus): 2 µg/mL (≈ 11.7 µM)
- MIC50 (Thomasclavelia ramosa): 1 µg/mL (≈ 5.84 µM)
- MIC90 (Thomasclavelia ramosa): 1 µg/mL (≈ 5.84 µM)
- MIC50 (Bacteroides fragilis [2]): 1 µg/mL (≈ 5.84 µM)
- MIC90 (Bacteroides fragilis [2]): 2 µg/mL (≈ 11.7 µM)
- MIC50 (Eubacterium limosum): 0.5 µg/mL (≈ 2.92 µM)
- MIC90 (Eubacterium limosum): 1 µg/mL (≈ 5.84 µM)
- MIC50 [3]: 0.5 µg/mL (≈ 2.92 µM)
- MIC90 [3]: 1 µg/mL (≈ 5.84 µM)
- MIC50 (Prevotella disiens): 0.5 µg/mL (≈ 2.92 µM)
- MIC90 (Prevotella disiens): 2 µg/mL (≈ 11.7 µM)
- MIC50 (Clostridium symbiosum): 0.5 µg/mL (≈ 2.92 µM)
- MIC90 (Clostridium symbiosum): 4 µg/mL (≈ 23.4 µM)
- MIC50 (Anaerococcus tetradius): 1 µg/mL (≈ 5.84 µM)
- MIC90 (Anaerococcus tetradius): 2 µg/mL (≈ 11.7 µM)
- MIC50 (Bacteroides uniformis): 1 µg/mL (≈ 5.84 µM)
- MIC90 (Bacteroides uniformis): 2 µg/mL (≈ 11.7 µM)
- MIC50 (Clostridioides difficile): 0.5 µg/mL (≈ 2.92 µM)
- MIC90 (Clostridioides difficile): 4 µg/mL (≈ 23.4 µM)
- MIC50 (Actinomyces israelii): > 32 µg/mL
- MIC90 (Actinomyces israelii): > 32 µg/mL
- MIC50 (Prevotella bergensis): 0.5 µg/mL (≈ 2.92 µM)
- MIC90 (Prevotella bergensis): 2 µg/mL (≈ 11.7 µM)
- MIC50 (Solobacterium moorei): 0.5 µg/mL (≈ 2.92 µM)
- MIC90 (Solobacterium moorei): 1 µg/mL (≈ 5.84 µM)
- MIC50 (Fusobacterium mortiferum): 0.5 µg/mL (≈ 2.92 µM)
- MIC90 (Fusobacterium mortiferum): 1 µg/mL (≈ 5.84 µM)
- MIC50 (Lacticaseibacillus casei): > 64 µg/mL
- MIC90 (Lacticaseibacillus casei): > 64 µg/mL
- MIC50 [4]: 0.125 µg/mL (≈ 0.73 µM)
- MIC90 [4]: 0.25 µg/mL (≈ 1.46 µM)
- MIC50 (Bacteroides fragilis [5]): 1 µg/mL (≈ 5.84 µM)
- MIC90 (Bacteroides fragilis [5]): 2 µg/mL (≈ 11.7 µM)

SMILES: CCO/N=C(\C(=O)N[C@@H]1C(=O)N2C(C(=O)[O-])=C(Sc3nc(-c4cc[n+](C)cc4)cs3)CS[C@H]12)c1nsc(NP(=O)(O)O)n1 [CEFTAROLINE FOSAMIL]
- MIC50 [1]: 2 µg/mL (≈ 2.92 µM)
- MIC90 [1]: 32 µg/mL (≈ 46.7 µM)
- MIC50 (Clostridium perfringens): 0.125 µg/mL (≈ 0.183 µM)
- MIC90 (Clostridium perfringens): 0.25 µg/mL (≈ 0.365 µM)
- MIC50 (Eubacterium cylindroides): 0.125 µg/mL (≈ 0.183 µM)
- MIC90 (Eubacterium cylindroides): 0.25 µg/mL (≈ 0.365 µM)
- MIC50 (Parabacteroides merdae): 64 µg/mL (≈ 93.5 µM)
- MIC90 (Parabacteroides merdae): > 64 µg/mL
- MIC50 (Phocaeicola vulgatus): 64 µg/mL (≈ 93.5 µM)
- MIC90 (Phocaeicola vulgatus): > 64 µg/mL
- MIC50 (Thomasclavelia ramosa): 1 µg/mL (≈ 1.46 µM)
- MIC90 (Thomasclavelia ramosa): 1 µg/mL (≈ 1.46 µM)
- MIC50 (Bacteroides fragilis [2]): 16 µg/mL (≈ 23.4 µM)
- MIC90 (Bacteroides fragilis [2]): 64 µg/mL (≈ 93.5 µM)
- MIC50 (Eubacterium limosum): 0.125 µg/mL (≈ 0.183 µM)
- MIC90 (Eubacterium limosum): 0.25 µg/mL (≈ 0.365 µM)
- MIC50 [3]: 0.5 µg/mL (≈ 0.73 µM)
- MIC90 [3]: 4 µg/mL (≈ 5.84 µM)
- MIC50 (Prevotella disiens): 2 µg/mL (≈ 2.92 µM)
- MIC90 (Prevotella disiens): 32 µg/mL (≈ 46.7 µM)
- MIC50 (Clostridium symbiosum): 0.5 µg/mL (≈ 0.73 µM)
- MIC90 (Clostridium symbiosum): 16 µg/mL (≈ 23.4 µM)
- MIC50 (Anaerococcus tetradius): 0.03 µg/mL (≈ 0.0438 µM)
- MIC90 (Anaerococcus tetradius): 0.125 µg/mL (≈ 0.183 µM)
- MIC50 (Bacteroides uniformis): 64 µg/mL (≈ 93.5 µM)
- MIC90 (Bacteroides uniformis): > 64 µg/mL
- MIC50 (Clostridioides difficile): 0.5 µg/mL (≈ 0.73 µM)
- MIC90 (Clostridioides difficile): 16 µg/mL (≈ 23.4 µM)
- MIC50 (Actinomyces israelii): 0.015 µg/mL (≈ 0.0219 µM)
- MIC90 (Actinomyces israelii): 0.25 µg/mL (≈ 0.365 µM)
- MIC50 (Prevotella bergensis): 2 µg/mL (≈ 2.92 µM)
- MIC90 (Prevotella bergensis): 32 µg/mL (≈ 46.7 µM)
- MIC50 (Solobacterium moorei): 0.125 µg/mL (≈ 0.183 µM)
- MIC90 (Solobacterium moorei): 0.25 µg/mL (≈ 0.365 µM)
- MIC50 (Fusobacterium mortiferum): 8 µg/mL (≈ 11.7 µM)
- MIC90 (Fusobacterium mortiferum): 32 µg/mL (≈ 46.7 µM)
- MIC50 (Lacticaseibacillus casei): 0.5 µg/mL (≈ 0.73 µM)
- MIC90 (Lacticaseibacillus casei): 1 µg/mL (≈ 1.46 µM)
- MIC50 [4]: 0.03 µg/mL (≈ 0.0438 µM)
- MIC90 [4]: 0.06 µg/mL (≈ 0.0876 µM)
- MIC50 (Bacteroides fragilis [5]): 64 µg/mL (≈ 93.5 µM)
- MIC90 (Bacteroides fragilis [5]): > 64 µg/mL
